In one assay the test system is Nakaseomyces glabratus. Description: Antifungal activity against Candida glabrata ATCC 90030 after 48 to 96 hrs by broth microdilution method. The assay is classed as functional. Put shortly:
(§1)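 Broth microdilution followed NCCLS with slight modification, giving MIC. Compounds were dissolved in DMSO as a 12.8 mg/mL stock and diluted in RPMI-1640, with final solvent below 1%. Yeasts were kept on modified Sabouraud dextrose agar or potato dextrose agar slants, and filamentous fungi on potato dextrose agar.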
Background: Dilution methods test growth across graded concentrations, often in twofold steps.

Assay [1] relates to Candida albicans. Description: Antifungal activity against Candida albicans ATCC 90028 after 48 to 96 hrs by broth microdilution method. It counts as functional. The method in brief:
as §1

Assay [2] deals with Aspergillus fumigatus. Description: Antifungal activity against Aspergillus fumigatus IFM 41236 after 48 to 96 hrs by broth microdilution method. It counts as functional. The method in brief:
as §1

The test system of another assay is Aspergillus nidulans. The assay is described as follows: Antifungal activity against Aspergillus nidulans IFM 5396 after 48 to 96 hrs by broth microdilution method. The assay is classed as functional. Put shortly:
as §1

Assay [3] deals with Aspergillus fumigatus. Description: Antifungal activity against Aspergillus fumigatus IFM 41374 after 48 to 96 hrs by broth microdilution method. The assay is classed as functional. The method in brief:
as §1

Another assay deals with Pichia kudriavzevii. The assay is described as follows: Antifungal activity against Candida krusei ATCC 6258 after 48 to 96 hrs by broth microdilution method. The assay is classed as functional. The method in brief:
as §1

The test system of the next assay is Candida parapsilosis. Description: Antifungal activity against Candida parapsilosis ATCC 22019 after 48 to 96 hrs by broth microdilution method. The assay is classed as functional. To be noted: Lodderomyces parapsilosis. The method in brief: as §1
Another assay deals with Cryptococcus neoformans. The assay is described as follows: Antifungal activity against Cryptococcus neoformans ATCC 90112 after 48 to 96 hrs by broth microdilution method. It counts as functional. The method in brief:
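Broth microdilution followed NCCLS with slight modification, giving MIC. Yeasts were kept on modified Sabouraud dextrose agar or potato dextrose agar slants, and filamentous fungi on potato dextrose agar.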

Assay [4] relates to Candida albicans. Description: Antifungal activity against Candida albicans ATCC 90028 after 48 hrs by disk diffusion assay. The assay is classed as functional. The method in brief: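 Pure compounds were dissolved in MeOH at 10 mg/mL, about 0.4 mg absorbed per 8 mm paper disk, then air-dried. Plates of Yeast Morphology Agar were incubated 48 h at 30 °C, and the diameter of the inhibition zone was measured.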
In general terms: A growth-free zone around the sample is the usual read-out of agar diffusion tests.

Assay [5] relates to Candida albicans. The assay is described as follows: Antifungal activity against Candida albicans ATCC 90028 at 100 ug/mL after 48 hrs by disk diffusion assay. To be noted: ATCC 90028, 48 h, read-out: IZ. It counts as functional. The method in brief:
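The 8 mm paper disk was dipped in the solution and air-dried. C. albicans ATCC 90028, preincubated in YPD broth, was the inoculum on Yeast Morphology Agar, incubated 48 h at 30 °C. Read-out was the diameter of the inhibition zone.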

Assay [6] has as its system Candida albicans. The assay is described as follows: microbe, parasite or virus in culture. Particulars: ATCC 90028, 48 h, read-out: IZ.

Converted amounts (≈) assume the structure as drawn.

This is an account of results in ChEMBL document CHEMBL1146579, “Antifungal agents from the roots of Cudrania cochinchinensis against Candida, Cryptococcus, and Aspergillus species” (2003).

Turning to `CC1(C)C=Cc2c(cc3oc4c(O)cccc4c(=O)c3c2O)O1`, the MIC with Nakaseomyces glabratus, against Candida albicans [1], in the assay with Aspergillus fumigatus [2], against Aspergillus nidulans, in the assay on Aspergillus fumigatus [3] and against Pichia kudriavzevii was greater than 128 mg/L throughout. Moreover, the MIC – broadly, the lowest concentration that inhibits growth of the organism – is greater than 128 mg/L with Candida parapsilosis and 32 mg/L (≈ 103 µM) against Cryptococcus neoformans.
As for `CC(C)=CCc1c(O)cc2oc3ccc(O)cc3c(=O)c2c1O`, the MIC in the assay with Nakaseomyces glabratus, against Candida albicans [1], with Aspergillus fumigatus [2], with Aspergillus nidulans, against Aspergillus fumigatus [3] and in the assay on Pichia kudriavzevii was greater than 128 mg/L each time. Besides, the MIC is greater than 128 mg/L against Candida parapsilosis and 128 mg/L (≈ 410 µM) in the assay with Cryptococcus neoformans. Further, the “inhibition zone (IZ)” value in the assay on Candida albicans [4] worked out at 9 mm.
For `COc1cc(-c2coc3cc(O)cc(O)c3c2=O)ccc1O` [3'-O-METHYLOROBOL], the MIC with Nakaseomyces glabratus, against Candida albicans [1], with Aspergillus fumigatus [2], against Aspergillus nidulans, against Aspergillus fumigatus [3] and with Pichia kudriavzevii was greater than 128 mg/L throughout. For the same compound, the MIC in the assay with Candida parapsilosis and with Cryptococcus neoformans was greater than 128 mg/L in each case.
On to `C[C@@H]1[C@H](O)[C@@H](C)/C=C/C=C/C=C/C=C/C=C/C=C/C=C/[C@H](O[C@@H]2O[C@H](C)[C@@H](O)[C@H](N)[C@@H]2O)C[C@@H]2O[C@](O)(C[C@@H](O)C[C@@H](O)[C@H](O)CC[C@@H](O)C[C@@H](O)CC(=O)O[C@H]1C)C[C@H](O)[C@H]2C(=O)O` [AMPHOTERICIN B], for which the MIC with Nakaseomyces glabratus was determined as 1 mg/L (≈ 1.08 µM); against Candida albicans [1] it was 2 mg/L (≈ 2.16 µM); in the assay with Aspergillus fumigatus [2], 1 mg/L (≈ 1.08 µM); against Aspergillus nidulans, 2 mg/L (≈ 2.16 µM); in the assay on Aspergillus fumigatus [3] it was 1 mg/L (≈ 1.08 µM); with Pichia kudriavzevii it was 2 mg/L (≈ 2.16 µM). This compound had an MIC in the assay with Candida parapsilosis of 2 mg/L (≈ 2.16 µM). The “inhibition zone (IZ)” value in the assay on Candida albicans [4] came out at 22 mm. The zone of inhibition at 100 µg/mL in the assay with Candida albicans [5] was 18 mm.
Take `CC(C)=CCc1c(O)cc2c(c1O)C(=O)CC(c1ccc(O)cc1O)O2` (stereo not drawn) [CUDRAFLAVANONE B]: the MIC with Nakaseomyces glabratus amounted to 128 mg/L (≈ 359 µM); with Candida albicans [1], 64 mg/L (≈ 180 µM); in the assay with Aspergillus fumigatus [2] it was 64 mg/L (≈ 180 µM); in the assay on Aspergillus nidulans, 64 mg/L (≈ 180 µM); in the assay with Aspergillus fumigatus [3], 64 mg/L (≈ 180 µM); in the assay with Pichia kudriavzevii it was 64 mg/L (≈ 180 µM). The values for the MIC in the assay with Candida parapsilosis and in the assay on Cryptococcus neoformans were 128 mg/L (≈ 359 µM) and 32 mg/L (≈ 89.8 µM), respectively. In addition, the “inhibition zone (IZ)” value with Candida albicans [4] stood at 9 mm.
For `COc1cc(O)c(C(=O)c2cccc(O)c2CC=C(C)C)c(O)c1` [CUDRANONE], the minimum inhibitory concentration (MIC) against Nakaseomyces glabratus was greater than 128 mg/L; in the assay with Candida albicans [1] it was greater than 128 mg/L; against Aspergillus fumigatus [2], 16 mg/L (≈ 48.7 µM); against Aspergillus nidulans, 16 mg/L (≈ 48.7 µM); against Aspergillus fumigatus [3] it was 32 mg/L (≈ 97.5 µM); in the assay with Pichia kudriavzevii it was greater than 128 mg/L. The MIC in the assay with Candida parapsilosis and against Cryptococcus neoformans was greater than 128 mg/L throughout. Further, the “inhibition zone (IZ)” value in the assay on Candida albicans [4] was determined as 9 mm.
For `CC(C)=CCc1cc(C(=O)c2cccc(O)c2CC=C(C)C)c(O)cc1O` [CUDRAPHENONE B], the MIC against Nakaseomyces glabratus came out at 16 mg/L (≈ 43.7 µM); in the assay with Candida albicans [1], 16 mg/L (≈ 43.7 µM); with Aspergillus fumigatus [2] it was 4 mg/L (≈ 10.9 µM); in the assay on Aspergillus nidulans, 8 mg/L (≈ 21.8 µM); with Aspergillus fumigatus [3], 8 mg/L (≈ 21.8 µM); in the assay with Pichia kudriavzevii, 16 mg/L (≈ 43.7 µM). In addition, the MIC with Candida parapsilosis was greater than 128 mg/L; against Cryptococcus neoformans it was 4 mg/L (≈ 10.9 µM).
In the case of `CC(C)=CCc1c(O)cccc1C(=O)c1c(O)cc(O)c2c1OC(C)(C)C=C2` [CUDRAPHENONE C], the MIC was greater than 128 mg/L against Nakaseomyces glabratus; 64 mg/L (≈ 168 µM) in the assay with Candida albicans [1]; 8 mg/L (≈ 21 µM) with Aspergillus fumigatus [2]; 32 mg/L (≈ 84.1 µM) in the assay on Aspergillus nidulans; 16 mg/L (≈ 42.1 µM) with Aspergillus fumigatus [3]; 64 mg/L (≈ 168 µM) in the assay with Pichia kudriavzevii. In addition, the MIC with Candida parapsilosis was greater than 128 mg/L; in the assay with Cryptococcus neoformans it was 16 mg/L (≈ 42.1 µM). Besides, the “inhibition zone (IZ)” value in the assay with Candida albicans [4] is recorded as 10 mm.
In the case of `CC(C)=CCc1c(O)cccc1C(=O)c1c(O)cc(O)c(CC=C(C)C)c1O` [CUDRAPHENONE D], the MIC against Nakaseomyces glabratus was found to be 32 mg/L (≈ 83.7 µM); with Candida albicans [1], 16 mg/L (≈ 41.8 µM); against Aspergillus fumigatus [2], 4 mg/L (≈ 10.5 µM); with Aspergillus nidulans, 16 mg/L (≈ 41.8 µM); against Aspergillus fumigatus [3], 8 mg/L (≈ 20.9 µM); against Pichia kudriavzevii, 8 mg/L (≈ 20.9 µM). Moreover, the MIC turned out to be 64 mg/L (≈ 167 µM) against Candida parapsilosis and 2 mg/L (≈ 5.23 µM) with Cryptococcus neoformans. Further, the “inhibition zone (IZ)” value with Candida albicans [4] came out at 11 mm.
For the compound `C=CC(C)(C)c1c(O)cc2oc3c(O)c(O)ccc3c(=O)c2c1O` [CUDRAXANTHONE S], the MIC is 4 mg/L (≈ 12.2 µM) in the assay with Nakaseomyces glabratus; 16 mg/L (≈ 48.7 µM) against Candida albicans [1]; 4 mg/L (≈ 12.2 µM) in the assay on Aspergillus fumigatus [2]; 4 mg/L (≈ 12.2 µM) against Aspergillus nidulans; 4 mg/L (≈ 12.2 µM) against Aspergillus fumigatus [3]; greater than 128 mg/L with Pichia kudriavzevii. Further, the values for the MIC against Candida parapsilosis and against Cryptococcus neoformans were greater than 128 mg/L and 2 mg/L (≈ 6.09 µM), respectively. The “inhibition zone (IZ)” value in the assay with Candida albicans [4] is given as 9 mm.
As for `Clc1ccc(COC(Cn2ccnc2)c2ccc(Cl)cc2Cl)c(Cl)c1` (stereo not drawn) [MICONAZOLE], the minimal inhibitory concentration (MIC) is 0.5 mg/L (≈ 1.2 µM) against Nakaseomyces glabratus; 1 mg/L (≈ 2.4 µM) in the assay on Candida albicans [1]; 0.5 mg/L (≈ 1.2 µM) with Aspergillus fumigatus [2]; 0.25 mg/L (≈ 0.601 µM) in the assay with Aspergillus nidulans; 0.5 mg/L (≈ 1.2 µM) against Aspergillus fumigatus [3]; 1 mg/L (≈ 2.4 µM) against Pichia kudriavzevii. Also, the values for the MIC against Candida parapsilosis and with Cryptococcus neoformans were 0.5 mg/L (≈ 1.2 µM) and 0.064 mg/L (≈ 0.154 µM), respectively. For the same compound, the “inhibition zone (IZ)” value in the assay with Candida albicans [4] was found to be 14 mm. The zone of inhibition at 10 µg/mL in the assay with Candida albicans [6] was found to be 15 mm.
On to `CC(C)=CCc1c(O)cc(O)c2c1OC(c1ccc(O)cc1)CC2=O` (stereo not drawn) [SOPHORAFLAVANONE B], for which the MIC was greater than 128 mg/L with Nakaseomyces glabratus; 64 mg/L (≈ 188 µM) against Candida albicans [1]; 16 mg/L (≈ 47 µM) in the assay on Aspergillus fumigatus [2]; 128 mg/L (≈ 376 µM) with Aspergillus nidulans; greater than 128 mg/L with Aspergillus fumigatus [3]; 64 mg/L (≈ 188 µM) in the assay with Pichia kudriavzevii. The MIC with Candida parapsilosis is greater than 128 mg/L; against Cryptococcus neoformans it was 64 mg/L (≈ 188 µM).
Consider `CC1Oc2cc3oc4c(O)c(O)ccc4c(=O)c3c(O)c2C1(C)C` (stereo not drawn) [TOXYLOXANTHONE C], for which the MIC against Nakaseomyces glabratus was 8 mg/L (≈ 24.4 µM); against Candida albicans [1] it was greater than 128 mg/L; against Aspergillus fumigatus [2], 8 mg/L (≈ 24.4 µM); in the assay on Aspergillus nidulans, 8 mg/L (≈ 24.4 µM); in the assay with Aspergillus fumigatus [3] it was 8 mg/L (≈ 24.4 µM); in the assay on Pichia kudriavzevii it was greater than 128 mg/L. Also, the MIC was greater than 128 mg/L against Candida parapsilosis and 8 mg/L (≈ 24.4 µM) against Cryptococcus neoformans. For the same compound, the “inhibition zone (IZ)” value in the assay with Candida albicans [4] is given as 9 mm.
For `CC(C)=CCc1c(O)cc2occ(-c3ccc(O)cc3)c(=O)c2c1O` [WIGHTEONE], the MIC in the assay with Nakaseomyces glabratus is greater than 128 mg/L; against Candida albicans [1] it was 16 mg/L (≈ 47.3 µM); against Aspergillus fumigatus [2], 2 mg/L (≈ 5.91 µM); against Aspergillus nidulans, 2 mg/L (≈ 5.91 µM); against Aspergillus fumigatus [3], 4 mg/L (≈ 11.8 µM); with Pichia kudriavzevii, greater than 128 mg/L. Further, the MIC in the assay on Candida parapsilosis is greater than 128 mg/L; with Cryptococcus neoformans, 4 mg/L (≈ 11.8 µM). Further, the “inhibition zone (IZ)” value in the assay on Candida albicans [4] is listed as 11 mm.
